Reference: ChEMBL document CHEMBL3045119, “Synthesis and fungicidal activity of novel aminophenazine-1-carboxylate derivatives” (J Agric Food Chem, 2010)

Key:
Assay type in all cases: functional
Alternaria solani = experiment: Fungicidal activity against Alternaria solani assessed as inhibition of mycelium growth at 50 ug/mL by mycelium growth rate method
Procedure, shortened: (§1)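 Mycelium growth rate method: colony diameters measured once mycelia had grown completely, and the relative inhibition rate (%) calculated from the diameters by formula. Phenazine-1-carboxylic acid ran as control. Values are the average of three replicate results.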

Fusarium oxysporum = experiment: Fungicidal activity against Fusarium oxysporum assessed as inhibition of mycelium growth at 50 ug/mL by mycelium growth rate method; procedure, shortened: as §1
Mycosphaerella arachidis = experiment: Fungicidal activity against Mycosphaerella arachidis assessed as inhibition of mycelium growth at 50 ug/mL by mycelium growth rate method; procedure, shortened: as §1
[1] = tested on: Botryosphaeria berengeriana; experiment: Fungicidal activity against Botryosphaeria berengeriana assessed as inhibition of mycelium growth at 50 ug/mL by mycelium growth rate method; procedure, shortened: as §1
Fusarium graminearum = experiment: Fungicidal activity against Fusarium graminearum assessed as inhibition of mycelium growth at 50 ug/mL by mycelium growth rate method; procedure, shortened: as §1

Row | Compound | inhibition at 50 µg/mL (Alternaria solani) | inhibition at 50 µg/mL (Fusarium oxysporum) | inhibition at 50 µg/mL (Mycosphaerella arachidis) | inhibition at 50 µg/mL [1] | inhibition at 50 µg/mL (Fusarium graminearum)
1 | COC(=O)c1cccc2nc3c(C(=O)CCc4ccccc4)cccc3nc12 | 4.3% | 28% | 0% | 31.4% | 30.3%
2 | COC(=O)c1cccc2nc3c(N)c([N+](=O)[O-])cc([N+](=O)[O-])c3nc12 | 21.7% | 32% | 22.2% | 50% | 57.6%
3 | COC(=O)c1cccc2nc3cc(N)ccc3nc12 | 33.3% | 10.8% | 0% | 25% | 15.1%
4 | CCCCOC(=O)c1cccc2nc3cc(OCCCC)c(N)cc3nc12 | 17.4% | 20% | 16.7% | 34.3% | 42.4%
5 | Nc1ccc2nc3c(C(=O)O)cccc3nc2c1 | 5.1% | 2.7% | 11.1% | 4.9% | 1.6%
6 | CCCCOC(=O)c1cccc2nc3cc(N)ccc3nc12 | 43.3% | 13.3% | 17.4% | 29.6% | 7.3%
7 | COC(=O)c1cccc2nc3cc(S(=O)(=O)c4ccc([N+](=O)[O-])cc4)ccc3nc12 | 6.5% | 15.8% | 8% | 18.2% | 0%
8 | CCCCOC(=O)c1cccc2nc3ccc(N)cc3nc12 | 23.3% | 26.7% | 24% | 34.3% | 23.6%
9 | CCCOC(=O)c1cccc2nc3cc(N)c(OCCC)cc3nc12 | 20% | 0% | 21.7% | 26.5% | 20%
10 | COC(=O)c1cccc2nc3c(S(=O)(=O)c4ccccc4[N+](=O)[O-])cccc3nc12 | 3.4% | 0% | 0% | 28.6% | 43.2%
11 | CCOC(=O)c1cccc2nc3ccc(N)cc3nc12 | 20% | 16.7% | 12% | 51.4% | 20%
12 | COC(=O)c1cccc2nc3c(S(=O)(=O)c4ccc([N+](=O)[O-])cc4)cccc3nc12 | 13.8% | 17.9% | 25% | 17.9% | 31.8%
13 | COC(=O)c1cccc2nc3c(C(=O)CCCCl)cccc3nc12 | 13.8% | 0% | 0% | 41.1% | 25%
14 | COC(=O)c1cccc2nc3c(C(=O)c4ccc(Cl)cc4Cl)cccc3nc12 | 3.4% | 7.1% | 0% | 10.7% | 27.3%
15 | COC(=O)c1cccc2nc3c(NC(=O)CCCCl)c([N+](=O)[O-])ccc3nc12 | 20.5% | 16.3% | 35% | 34.4% | 40.4%
16 | Nc1cccc2nc3c(C(=O)O)cccc3nc12 | 0% | 13.8% | 7.7% | 19.2% | 12.9%
17 | CCOC(=O)c1cccc2nc3cc(N)c(OCC)cc3nc12 | 17.6% | 6.9% | 11.5% | 26.9% | 14.5%
18 | COC(=O)c1cccc2nc3cc(C(=O)COC(C)=O)ccc3nc12 | 6.5% | 5.3% | 4% | 1.8% | 4.8%
19 | CCCCOC(=O)c1cccc2nc3c(N)cccc3nc12 | 24.2% | 21.4% | 8.3% | 15.6% | 2.7%
20 | CCCOC(=O)c1cccc2nc3ccc(N)cc3nc12 | 20.2% | 33.3% | 20% | 48.6% | 27.3%
